# Assay outcomes from PubChem.
# KCNQ1 inh = blocks the human KCNQ1 potassium channel; hit rate 1.3% among 310,000; AID 2642; P51787; B-score at 10 µM; CHO-K1 KCNQ1, FluxOR thallium flux fluorescence; hits give high values;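 active means compounds whose thallium flux B-score, printed positive for inhibition, exceeds three library SD while starting fluorescence stays within three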;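 further: channel opened by potassium depolarization with thallium stimulus after 20 min compound exposure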
# hERG rescue = hERG (human) protection from proarrhythmic block. Q12809. CHO-hERG, FluxOR thallium flux, dofetilide IC70 present. activation (rescue from dofetilide block), less the hit threshold, % at 10 µM. hit rate 0.51% among 310,000;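 active means activation above the mean of controls blocked by dofetilide plus 5 SD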;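 further: thallium influx through hERG after potassium depolarization seen as dye fluorescence rise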
# KCNK3 inh = human KCNK3 channel inhibition, primary screen; O14649; CHO-KCNK3 thallium flux, FluxOR fluorescence; hits give low values; B-score at 10 µM; hit rate 0.84% among 340,000;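 active means B-score under library mean minus 4 SD, starting fluorescence ratio at most library mean plus 5 SD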;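 further: more negative B-score means stronger inhibition of thallium flux through KCNK3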
# KCNQ1 act = potentiates or activates the human KCNQ1 potassium channel. hit rate 0.35% among 310,000. P51787. B-score at 10 µM. CHO-K1 KCNQ1, thallium flux FluxOR fluorescence; hits give high values;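 active means fluorescence ratio B-score, a plate-corrected score, at least three library SD, with initial intensity B-score within 5 SD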
#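 Material: CHO-K1 cells stably expressing KCNQ1. Medium: assay buffer for compound exposure, DMSO matched across wells. Reagent: K+/Tl+ depolarizing stimulus. Compound dosing: single-concentration screen. Times: 37 °C overnight plating, 90-min dark dye load, 20-min compound pretreatment. Technique: FluxOR Tl+ flux fluorescence.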
# KCNK9 inh = blocks the human KCNK9 two-pore domain potassium channel. HEK293 KCNK9, FluxOR thallium flux fluorescence; hits give low values. B-score at 10 µM. hit rate 1.2% among 310,000;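 active means ratio B-score over 3 SD below the library mean, with starting fluorescence within 5 SD of its mean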;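 further: negative B-score means less thallium flux so channel inhibition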
# Target sequence (Q9NPC2 whole entry, looked up, the tested form may be a part): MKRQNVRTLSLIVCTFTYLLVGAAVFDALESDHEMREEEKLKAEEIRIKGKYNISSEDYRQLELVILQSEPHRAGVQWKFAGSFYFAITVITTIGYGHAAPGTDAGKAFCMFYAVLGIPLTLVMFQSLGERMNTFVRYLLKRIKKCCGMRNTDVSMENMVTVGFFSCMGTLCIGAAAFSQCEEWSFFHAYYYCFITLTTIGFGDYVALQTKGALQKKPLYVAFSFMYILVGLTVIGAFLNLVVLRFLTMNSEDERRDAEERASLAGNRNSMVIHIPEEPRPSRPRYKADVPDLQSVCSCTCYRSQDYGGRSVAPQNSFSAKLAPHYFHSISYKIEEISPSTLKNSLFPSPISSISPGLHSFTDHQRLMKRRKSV
# Kir21 block = Kir2.1 (mouse) channel inhibition; P35561; HEK293-Kir2.1, FluxOR thallium flux fluorescence; hits give low values; B-score at 10 µM; hit rate 0.85% among 310,000; AID 1672;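 active means fluorescence ratio B-score at or below minus 3 SD of library scores, with starting-brightness B-score within 2 SD, cut at about -4.2 in these data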;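 further: channel flux triggered by added potassium and thallium sulfate stimulus; B-score of peak minus minimum fluorescence over baseline after thallium stimulus; more negative B-score means stronger Kir2.1 block with less thallium influx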
# KCNK9 inh conf = human KCNK9 inhibitor confirmation; inhibition, % at 10 µM; hit rate 43% among 4,900; shares compounds with KCNK9 inh; AID 492992; HEK293 KCNK9 cells, FluxOR thallium flux fluorescence;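 active means thallium signal inhibited by more than 5 SD of the compound-free buffer control wells, on both duplicate plates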;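 further: 0% = assay buffer control wells without compound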
# Kir2-1 spec = tests whether KCNK9 modulators also affect mouse Kir2.1; shares compounds with KCNK9 inh; Kir2.1 cells, FluxOR thallium flux fluorescence; inhibition, % at 10 µM; hit rate 4% among 4,900; AID 492993;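 active means thallium signal drop more than 5 SD beyond the mean of the no-compound control wells, seen in both duplicate plates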;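 further: signal is fluorescence rise after thallium addition divided by baseline fluorescence; plate controls were assay buffer only for no effect and full block by chlorpromazine control for full effect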
# KCNK9 uninduced = second check of KCNK9 modulator effects in non-induced HEK293 cells. FluxOR thallium flux. shares compounds with KCNK9 inh. inhibition, % at 10 µM. hit rate 40% among 4,900;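 active means thallium signal drop beyond 5 SD of the untreated control mean, on both duplicate plates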;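 further: plate controls were buffer only IC0 wells for no effect and SID17386958 at its maximal inhibitory level for full effect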
# Active calls of the source: *; i = inactive; . = no result given. Only some compounds are listed: those with a hit (about 3.8% of all), similar ones and a draw of the others.
SMILES,KCNQ1 inh,hERG rescue,KCNK3 inh,KCNQ1 act,KCNK9 inh,Kir21 block,KCNK9 inh conf,Kir2-1 spec,KCNK9 uninduced
CC(C)(CO)CNC(=O)CCc1nnc(C2(c3ccc(Cl)cc3)CCC2)o1,i,-8.4,i,i,i,0.55,.,.,.
NC(=O)CC(NC(=O)c1ccc(Br)cc1)c1ccc(NC2CCCCCCC2)c([N+](=O)[O-])c1 (configuration not stated),i,-1.5,i,i,-10.9*,0.29,i,i,33.0%*
CCC1CCc2c(sc3ncnc(N4CCOCC4)c23)C1 (configuration not stated),i,-3.9,i,i,i,-1.34,.,.,.
COC(=O)c1cccc(COC(=O)c2ccc(CS(=O)(=O)c3ccc(C)cc3)cc2)c1,i,-7.1,i,i,i,0,.,.,.
Cc1cc(C)c(C(=O)COC(=O)C2CCN(c3ccc(C(F)(F)F)cn3)CC2)cc1C,7*,-13.0,i,i,i,0.49,i,i,i
OC(COCC1CC=CCC1)Cn1cnc2ccccc21 (configuration not stated),i,-5.6,i,i,i,-0.83,.,.,.
CCc1nnc(NC(=O)CSc2nnc(CNc3ccc(C)cc3)n2C)s1,i,-5.3,i,i,i,0.17,.,.,.
Cn1c(=O)c2c(nc(N3CCc4ccccc4C3)n2Cc2ccccc2F)n(C)c1=O,i,-8.8,i,i,i,0.19,.,.,.
CC1(CCC(=O)N2CCCC(N3CCN(c4cccc(C(F)(F)F)c4)CC3)C2)CC1 (configuration not stated),i,-16.8,i,i,i,0.33,i,i,i
CCOC(=O)c1c(-c2cccc([N+](=O)[O-])c2)csc1NC(=O)C1CCCCC1,i,-2.7,i,i,i,-0.8,.,.,.
CC(=O)Oc1cccc(Nc2ncnc3ccccc23)c1,i,-6.0,i,i,i,-0.89,.,.,.
COc1ccc2oc(C)c(C(=O)c3ccccc3)c2c1,i,-6.0,i,i,i,-3.04,.,.,.
COc1ccc(NC(=S)N/N=C/c2cccn2Cc2ccccc2F)cc1,i,-5.9,i,i,i,2.53,.,.,.
O=C1NC(=S)SC1=Cc1ccc2c(c1)OCO2,.,.,i,.,.,.,.,.,.
COC(=O)CN(n1cnnc1)S(=O)(=O)c1ccc(C)cc1,i,-6.9,i,i,i,1.16,.,.,.
CCCn1c(NCc2cccc(OC)c2OC)nc2ccccc21,i,-5.3,i,i,i,-0.57,.,.,.
O=S(=O)(NCc1cccs1)c1ccc(Br)cc1,i,-7.0,i,i,i,-1.27,.,.,.
O=C(CCSc1ccccc1Cl)Nc1cccc([N+](=O)[O-])c1,i,-14.5,i,i,i,1.83,i,i,30.0%*
CCOC(=O)c1c(N)sc(C(O)(C(F)(F)F)C(F)(F)F)c1-c1ccc(F)cc1,i,-38.6,-12.2*,i,-9.27*,-0.47,54.0%*,i,39.0%*
Cn1cccc1C(=O)OCC(=O)NNC(=O)c1ccc([N+](=O)[O-])cc1,.,.,i,.,.,.,.,.,.
O=C1NN(c2ccccc2)C(=O)/C1=C/c1ccc(-c2ccc(C(=O)O)cc2)o1,i,-1.8,i,i,i,1.45,.,.,.
COc1cccc(C(=O)NC(C)c2cccc3ccccc23)c1OC (configuration not stated),i,-9.7,i,i,i,-2.54,.,.,.
Cc1ccc(S(=O)(=O)c2c(C)nn(C(C)(C)C)c2OC(=O)C(C)C)cc1,i,-15.5,i,i,i,0.55,.,.,.
